According to article PMC2386536 (The Journal of Endocrinology, 2008):

Columns and labels:
[1] = test system: ischaemia and reperfusion in the rabbit; settings: in vivo; cited from earlier work
[2] = test system: ischaemia–reperfusion injury in the rat; assay: EPR free radical production from hearts after in vivo ischaemia–reperfusion; settings: CP-H spin trap
How it was run: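 Hearts were excised after in vivo ischaemia–reperfusion (45 min/2 h) and perfused retrogradely with warmed, gassed Krebs–Henseleit. With the LCA snare re-tied, 10 μl of 10−1 M CP-H spin trap was injected above the heart and 500 μl perfusate (drops 6–11) collected, four times per heart and averaged. This was repeated with the snare released, then with 500 U SOD. Samples were incubated at 37 °C for 20 min and read by EPR.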

[3] = mean arterial blood pressure and heart rate during ischaemia–reperfusion; type: in vivo, rat; settings: data not shown
How it was run: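 They were then dosed with test compound or vehicle for 5 days, with the last dose 2–3 h before surgery. Under pentobarbitone anaesthesia (60 mg/kg i.p.), MABP was recorded via a carotid artery cannula. The protocol was 20-min stabilisation, 45-min LCA occlusion, then 2-h reperfusion.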

SMILES	cardioprotection / infarct size [1]	free radical production from the AAR compared with placebo/vehicle [2]	effect on MABP pattern and MABP at end of ischaemia or reperfusion [3]
CCCc1c(-c2ccc(O)cc2)nn(-c2ccc(O)cc2)c1-c1ccc(O)cc1 [PPT, 4,4,4-4 propyl-(1H)-pyrazole 1,3,5-triyltrisphenol]	reduced infarct size		
C[C@]12CC[C@@H]3c4ccc(O)cc4CC[C@H]3[C@@H]1CC[C@@H]2O [17βE2, 17β-oestradiol]		Significantly fewer free radicals	did not have a significant effect
